In PMC4894453 (Scientific Reports, 2014):
Values after ≈ are worked out from the molar mass of the structure shown.

Tests used:
Format in all cases: cell-based
[1] = test system: methicillin-resistant Staphylococcus aureus N315; test: MIC, microbroth dilution, MRSA; conditions: Staphylococcus aureus, MRSA, read-out: MIC against Gram-positive bacteria, MRSA
Summary of the method: (§1)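 CLSI microbroth dilution in Mueller-Hinton broth. Test compound at final 200–0.1 μg/ml, diluted from 10 mg/ml DMSO stocks. Plates incubated 18–20 h. MIC is the lowest concentration preventing visible growth.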

[2] = test system: Streptococcus pyogenes ATCC 700294; test: MIC, microbroth dilution, Streptococcus pyogenes; conditions: Streptococcus pyogenes, ATCC700294, read-out: MIC against Gram-positive bacteria, SP
[3] = test system: Vero cells (kidney epithelial cells; ATCC CCL-81); test: Cytotoxicity, CellTiter-Glo viability; conditions: for Selectivity index: Cytotox IC50/MIC against methicillin-susceptible S. aureus Newman
Summary of the method: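 Vero kidney epithelial cells exposed 72 h to test compound (final 200–0.1 μg/ml in DMEM; diluted from 10 mg/ml DMSO stocks). Viability read by CellTiter-Glo luminescence. IC50 is the concentration giving 50% viability loss, from curve fitting. Selectivity index is the cytotoxic IC50 divided by the MIC against S. aureus Newman.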

[4] = test system: Bacillus subtilis ATCC 23857; test: MIC, microbroth dilution, Bacillus subtilis; conditions: Bacillus subtilis, ATCC23857, read-out: MIC against Gram-positive bacteria, BS
Summary of the method: as §1

[5] = test system: Enterococcus faecalis ATCC 33186; test: MIC, microbroth dilution, Enterococcus faecalis; conditions: Enterococcus faecalis, ATCC33186, read-out: MIC against Gram-positive bacteria, EF, Enterococcus faecalis ATCC 33186; Mueller-Hinton broth, 18–20 h
[6] = test system: Bacillus anthracis sterne; test: microbe, parasite or virus in culture; conditions: Bacillus anthracis, read-out: MIC against Gram-positive bacteria, BA
[7] = test system: Clostridium difficile BAA 1803; test: MIC, microbroth dilution, anaerobic, Clostridium difficile; conditions: Clostridioides difficile, BAA1803, 24 h, read-out: MIC against Gram-positive bacteria, CD, Clostridium difficile BAA 1803; Brain-heart infusion broth, 24 h, anaerobic
[8] = test system: Streptococcus pneumoniae R6; test: MIC, microbroth dilution, Streptococcus pneumoniae; conditions: Streptococcus pneumoniae, R6, read-out: MIC against Gram-positive bacteria, SPn
Summary of the method: as §1

[9] = test system: panel of clinical relevant Gram-positive pathogens; test: MIC, statements over the Gram-positive panel

Compound | MIC [1] | MIC [2] | Selectivity index [3] | Cytotox IC50 ([3]; Vero kidney cells, 72 h, 50% reduction of viability) | MIC [4] | MIC [5] | MIC [6] | MIC [7] | MIC [8] | fold better activity than 3 throughout the panel ([9]; Gram-positive panel, compared to 3) | fold less active than reutericyclin ([9]; Gram-positive panel (most bacteria))
CCCCCCC/C=C/C(=O)N1C(=O)/C(=C(/C)O)C(=O)C1Cc1ccc(O)cc1 (centres unmarked) [Compound 19, (Z)-1-((E)-dec-2-enoyl)-5-(4-hydroxybenzyl)-3-(1-hydroxyethylidene)pyrrolidine-2,4-dione] | 25 µg/mL (≈ 62.6 µM) | 50 µg/mL (≈ 125 µM) | 2 | 93.53 µg/mL | 50 µg/mL (≈ 125 µM) | 50 µg/mL (≈ 125 µM) | 200 µg/mL (≈ 501 µM) | 32 µg/mL (≈ 80.1 µM) | 25 µg/mL (≈ 62.6 µM) |  | 
CCCCCCC/C=C/C(=O)N1CC(=O)/C(=C(\C)O)C1=O [Compound 14, (Z)-1-((E)-dec-2-enoyl)-3-(1-hydroxyethylidene)pyrrolidine-2,4-dione] | 3.2 µg/mL (≈ 10.9 µM) | 50 µg/mL (≈ 170 µM) | 3 |  | 12.5 µg/mL (≈ 42.6 µM) | 6.25 µg/mL (≈ 21.3 µM) | 1.56 µg/mL (≈ 5.32 µM) | 2 µg/mL (≈ 6.82 µM) | 12.5 µg/mL (≈ 42.6 µM) |  | 
C/C(O)=C1\C(=O)C(CC(C)C)N(C(=O)C=Cc2ccccc2)C1=O (centres unmarked) [Compound 4, (Z)-1-cinnamoyl-3-(1-hydroxyethylidene)-5-isobutylpyrrolidine-2,4-dione] | 1.6 µg/mL (≈ 4.89 µM) | 25 µg/mL (≈ 76.4 µM) | 2 |  | 25 µg/mL (≈ 76.4 µM) | 12.5 µg/mL (≈ 38.2 µM) | > 200 µg/mL | 8 µg/mL (≈ 24.4 µM) | 3.13 µg/mL (≈ 9.56 µM) | ≤ 8 fold | 
CCCCC(=O)N1C(=O)/C(=C(/C)O)C(=O)C1CC(C)C (centres unmarked) [Compound 3, (Z)-3-(1-hydroxyethylidene)-5-isobutyl-1-pentanoylpyrrolidine-2,4-dione] | 12.5 µg/mL (≈ 44.4 µM) | 12.5 µg/mL (≈ 44.4 µM) | 1 |  | 100 µg/mL (≈ 355 µM) | 50 µg/mL (≈ 178 µM) | > 200 µg/mL | 16 µg/mL (≈ 56.9 µM) | 6.25 µg/mL (≈ 22.2 µM) |  | ≥ 32 fold
CCCCCCC/C=C/C(=O)N1C(=O)/C(=C(\O)c2ccc(O)cc2)C(=O)C1CC(C)C (centres unmarked) [Compound 12, (Z)-1-((E)-dec-2-enoyl)-3-(hydroxy(4-hydroxyphenyl)methylene)-5-isobutylpyrrolidine-2,4-dione] | 6.25 µg/mL (≈ 14.6 µM) | 50 µg/mL (≈ 117 µM) | 9 |  | 3.13 µg/mL (≈ 7.32 µM) | 12.5 µg/mL (≈ 29.2 µM) | 0.78 µg/mL (≈ 1.82 µM) | 2 µg/mL (≈ 4.68 µM) | 50 µg/mL (≈ 117 µM) |  | 
CCCCCCC/C=C/C(=O)N1C(=O)/C(=C(\O)c2ccncc2)C(=O)C1CC(C)C (centres unmarked) [Compound 8, (Z)-1-((E)-dec-2-enoyl)-3-(hydroxy(pyridin-4-yl)methylene)-5-isobutylpyrrolidine-2,4-dione] | 12.5 µg/mL (≈ 30.3 µM) | 100 µg/mL (≈ 242 µM) | 5 |  | 100 µg/mL (≈ 242 µM) | 50 µg/mL (≈ 121 µM) | 50 µg/mL (≈ 121 µM) | 0.5 µg/mL (≈ 1.21 µM) | 25 µg/mL (≈ 60.6 µM) |  | 
CCCCCCC/C=C/C(=O)N1C(=O)/C(=C(\O)c2ccc(OCOCCOC)cc2)C(=O)C1CC(C)C (centres unmarked) [Compound 11, (Z)-1-((E)-dec-2-enoyl)-3-(hydroxy(4-((2-methoxyethoxy)methoxy)phenyl)methylene)-5-isobutylpyrrolidine-2,4-dione] | 0.2 µg/mL (≈ 0.388 µM) | 25 µg/mL (≈ 48.5 µM) | 25 |  | 1.56 µg/mL (≈ 3.03 µM) | 0.78 µg/mL (≈ 1.51 µM) | 0.2 µg/mL (≈ 0.388 µM) | 0.25 µg/mL (≈ 0.485 µM) | 12.5 µg/mL (≈ 24.2 µM) |  | 
